# *1 amine or outer side, *2 acyl side, *3 side chain or, on linkers, in order; H or OH if unused. Where a SMILES comes first, the peptide text is derived from it. Bridges are numbered along the chain shown (N, C = ends). [ ]: non-standard residue; d: D form. X1 = O=C(CC1(S[*:2])CCCCC1)[*:1]; Orn = NCCC[C@H](N)C(=O)O
# Key:
# Rattus norvegicus [1] = species: Rattus norvegicus; assay: Antidiuretic activity in rats and pA2 value is negative logarithm of effective dose (ED); format: functional, organism-based; details: Urine, read-out: pA2 (converted)
# In short: (§1)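 Antidiuretic assay in rats under ethanol anaesthesia against the USP posterior pituitary reference standard. Standard given 20 min after antagonist, or 10 min for analogues lacking agonism. Each peptide given at a high and a low dose. ED is the dose (nmol/kg) that cuts the response to 2x units of agonist to the response to 1x unit given before antagonist. […] Means ± SE, n assays.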
# Rattus norvegicus [2] = species: Rattus norvegicus; assay: Anti-oxytocic activity on isolated rat uterus in absence of Mg2+. pA2 value is negative logarithm of effective dose (ED); format: functional; details: read-out: pA2 (converted)
# In short: (§2)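 Isolated rat uterus, with USP posterior pituitary reference standard as agonist. Antagonism expressed as pA2.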
# Rattus norvegicus [3] = assay: Evaluated in vivo for logarithm effective dose (ED); format: functional, organism-based
# Rattus norvegicus [4] = species: Rattus norvegicus; assay: Anti-oxytocic activity on isolated rat uterus in presence of 0.5 mM of Mg2+. pA2 value is negative logarithm of effective dose (ED); format: functional; details: read-out: pA2 (converted); in short: as §2
# Rattus norvegicus [5] = assay: In vivo anti-vasopressor activity in phenoxybenzamine-treated rats under urethane anesthesia is measured as effective dose; format: functional
# In short: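 Intravenous vasopressor assay in phenoxybenzamine-treated rats under urethane anaesthesia, agonist USP posterior pituitary reference standard. ED is the dose (nmol/kg) that reduces the response to 2x units of agonist to that of 1x unit given before antagonist. […] Means ± SE, number of assays given.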
# [6] = Ratio of anti-vasopressor ED50 to antiantidiuretic ED50; format: functional, Urine
# In short: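 Ratio of antivasopressor ED to antiantidiuretic ED. Each ED is the dose (nmol/kg) that lowers the response to 2x units of agonist to that of 1x unit before antagonist. Measured in rats: vasopressor assay in phenoxybenzamine-treated, urethane-anaesthetised animals; antidiuretic assay under ethanol anaesthesia.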
# Rattus norvegicus [7] = assay: In vivo antidiuretic activity in rat measured as dose that reduced the response seen with 2x units of agonist to equal the response seen with 1x unit of agonist administered before antagonist; format: functional, Urine; in short: as §1
Structure (SMILES),Kb (Rattus norvegicus [1]) [nM],Kb (Rattus norvegicus [2]) [nM],in vivo pA2 effective dose (as concentration) (Rattus norvegicus [3]) [nM],Kb (Rattus norvegicus [4]) [nM],ED (Rattus norvegicus [5]) [nmol/kg],Ratio [6],ED (Rattus norvegicus [7]) [nmol/kg]
CC[C@@H](C)[C@H]1NC(=O)CC2(CCCCC2)SSC[C@@H](C(=O)N2CCC[C@H]2C(=O)N[C@@H](CCCN=C(N)N)C(=O)NCC(N)=O)NC(=O)[C@H](CC(N)=O)NC(=O)[C@H](CCCN)NC(=O)[C@H](Cc2ccccc2)NC1=O [listing 1 of 2 here],347,26.9,174,195,–,–,–
CC[C@@H](C)[C@H]1NC(=O)CC2(CCCCC2)SSC[C@@H](C(=O)N2CCC[C@H]2C(=O)N[C@@H](CCCN=C(N)N)C(=O)NCC(N)=O)NC(=O)[C@H](CC(N)=O)NC(=O)[C@H](CO)NC(=O)[C@H](Cc2ccccc2)NC1=O,–,–,–,–,45,10,4.6
CC[C@@H](C)[C@H]1NC(=O)CC2(CCCCC2)SSC[C@@H](C(=O)N2CCC[C@H]2C(=O)N[C@@H](CCCN=C(N)N)C(=O)NCC(N)=O)NC(=O)[C@H](CC(N)=O)NC(=O)[C@H](CC(N)=O)NC(=O)[C@H](Cc2ccccc2)NC1=O [listing 1 of 2 here],309,11.7,55,39.8,–,–,–
CC[C@@H](C)[C@H]1NC(=O)CC2(CCCCC2)SSC[C@@H](C(=O)N2CCC[C@H]2C(=O)N[C@@H](CCCN=C(N)N)C(=O)NCC(N)=O)NC(=O)[C@H](CC(N)=O)NC(=O)[C@H](CCCCN)NC(=O)[C@H](Cc2ccccc2)NC1=O [listing 1 of 2 here],174,79.4,–,251,–,–,–
CC[C@@H](C)[C@H]1NC(=O)CC2(CCCCC2)SSC[C@@H](C(=O)N2CCC[C@H]2C(=O)N[C@@H](CCCN=C(N)N)C(=O)NCC(N)=O)NC(=O)[C@H](CC(N)=O)NC(=O)[C@H](CCCN)NC(=O)[C@H](Cc2ccccc2)NC1=O [listing 2 of 2 here],–,–,–,–,11.9,0.24,49
CC[C@@H](C)[C@H]1NC(=O)CC2(CCCCC2)SSC[C@@H](C(=O)N2CCC[C@H]2C(=O)N[C@@H](CCCN=C(N)N)C(=O)NCC(N)=O)NC(=O)[C@H](CC(N)=O)NC(=O)[C@H](CC(N)=O)NC(=O)[C@H](Cc2ccccc2)NC1=O [listing 2 of 2 here],–,–,–,–,3.9,0.16,25
CC[C@@H](C)[C@H]1NC(=O)CC2(CCCCC2)SSC[C@@H](C(=O)N2CCC[C@H]2C(=O)N[C@@H](CCCN=C(N)N)C(=O)NCC(N)=O)NC(=O)[C@H](CC(N)=O)NC(=O)[C@H](CC2CCCCC2)NC(=O)[C@H](Cc2ccccc2)NC1=O,–,–,–,–,19.1,1.2,15.6
CC[C@@H](C)[C@H]1NC(=O)CC2(CCCCC2)SSC[C@@H](C(=O)N2CCC[C@H]2C(=O)N[C@@H](CCCN=C(N)N)C(=O)NCC(N)=O)NC(=O)[C@H](CC(N)=O)NC(=O)[C@H](CC(C)C)NC(=O)[C@H](Cc2ccccc2)NC1=O,–,–,–,–,12.4,1.1,11
CC[C@@H](C)[C@H]1NC(=O)CC2(CCCCC2)SSC[C@@H](C(=O)N2CCC[C@H]2C(=O)N[C@@H](CCCN=C(N)N)C(=O)NCC(N)=O)NC(=O)[C@H](CC(N)=O)NC(=O)[C@H](C(C)C)NC(=O)[C@H](Cc2ccccc2)NC1=O,–,–,–,–,–,12,–
CC[C@@H](C)[C@H]1NC(=O)CC2(CCCCC2)SSC[C@@H](C(=O)N2CCC[C@H]2C(=O)N[C@@H](CCCN=C(N)N)C(=O)NCC(N)=O)NC(=O)[C@H](CC(N)=O)NC(=O)[C@H](Cc2ccccc2)NC(=O)[C@H](Cc2ccccc2)NC1=O,–,74.1,–,120,–,–,–
CC[C@@H](C)[C@H]1NC(=O)CC2(CCCCC2)SSC[C@@H](C(=O)N2CCC[C@H]2C(=O)N[C@@H](CCCN=C(N)N)C(=O)NCC(N)=O)NC(=O)[C@H](CC(N)=O)NC(=O)[C@H](CCCCN)NC(=O)[C@H](Cc2ccccc2)NC1=O [listing 2 of 2 here],–,–,–,–,–,–,11.9
NCCC[C@@H]1NC(=O)[C@H](Cc2ccccc2)NC(=O)[C@@H](Cc2ccccc2)NC(=O)CC2(CCCCC2)SSC[C@@H](C(=O)N2CCC[C@H]2C(=O)N[C@@H](CCCN=C(N)N)C(=O)NCC(N)=O)NC(=O)[C@H](CC(N)=O)NC1=O ([dF]F[Orn]NCPRG-NH2; linker N-5 via X1),–,–,–,–,1.9,0.09,21.3

# — ChEMBL document CHEMBL1122629, “Potent and selective antagonists of the antidiuretic responses to arginine-vasopressin based on modifications of [1-(beta-mercapto-beta,beta-pentamethylenepropionic acid),2-D-isoleucine,4- valine]arginine-vasopressin at position 4” (J Med Chem, 1984)
